Only some compounds are listed: those with a hit (about 0.26% of all), similar ones and a draw of the others.
TNAP inh noacc: inhibitors of human TNAP without phosphate acceptor; 200,000 compounds, 0.26% hits; inhibition, % at 20 µM; P05186; purified TNAP, CDP-star luminescence, 30 min;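 active means tissue-nonspecific alkaline phosphatase inhibition above about 50% at 20 µM in the single-dose screen, limit read from the data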;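 further: 0% = DMSO negative control and 100% = EDTA positive control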
Target sequence (P05186 whole entry, looked up): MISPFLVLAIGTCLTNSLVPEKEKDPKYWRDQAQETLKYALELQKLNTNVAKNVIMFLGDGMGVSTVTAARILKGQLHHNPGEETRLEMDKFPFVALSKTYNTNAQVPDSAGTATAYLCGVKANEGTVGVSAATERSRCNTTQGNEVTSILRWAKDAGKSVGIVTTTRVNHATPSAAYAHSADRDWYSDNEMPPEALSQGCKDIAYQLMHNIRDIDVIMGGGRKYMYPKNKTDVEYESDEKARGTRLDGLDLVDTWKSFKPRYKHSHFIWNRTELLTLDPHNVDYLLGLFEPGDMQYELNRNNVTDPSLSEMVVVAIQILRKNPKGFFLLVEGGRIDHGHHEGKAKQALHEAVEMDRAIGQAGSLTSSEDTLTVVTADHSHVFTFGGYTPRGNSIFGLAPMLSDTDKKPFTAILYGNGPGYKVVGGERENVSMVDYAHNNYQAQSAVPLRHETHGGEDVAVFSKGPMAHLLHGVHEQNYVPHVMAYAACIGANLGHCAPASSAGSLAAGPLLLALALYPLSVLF
TNAP inh hi DEA: blocks human TNAP under high phosphate acceptor concentration | P05186 | purified TNAP, CDP-star luminescence, 1 M DEA | inhibition, % at 20 µM | 200,000 compounds, 0.03% hits;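 active means over 50% inhibition of tissue-nonspecific alkaline phosphatase at 20 µM in the single-dose screen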;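 further: plate controls were DMSO wells for no effect and EDTA-quenched wells as full inhibition for full effect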
TNAP act hi DEA: TNAP (human) activation, high acceptor; purified TNAP, CDP-star luminescence, 1 M DEA, 30 min; active compounds read high; 0 = EDTA background, 1 = DMSO-only activity; activation factor at 20 µM; 200,000 tested, under 10 active;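 active means activation factor at least 2 at 20 µM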
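Control set: EDTA negative control, DMSO positive control / Assay system: human TNAP / Quantity: TNAP 1/800 final / Evaluation: TNAP activation factor scaled between EDTA and DMSO control wells / Measured by: luminescent substrate turnover signal / Compound dosing: one dose, 20 µM / Times: 30 min enzyme reaction at room temperature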
Biofilm kill mix: mixture kills Candida albicans biofilm cells | C. albicans biofilm persisters + clotrimazole, fluorescence viability; primary screen in compound mixtures of four per well | inhibition, % at 7.6 µM | 120,000 compounds, 0.02% hits;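 active means inhibition above 30.3% in the primary screen of four-compound pools, then above 30% when the compound was retested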;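 further: compounds exposed to preformed 24 h biofilms for 48 h; 0% = untreated biofilm control and 100% = clotrimazole plus chlorhexidine kill blank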
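System: C. albicans CAF4-2 wild-type biofilms; Medium: RPMI/MOPS medium, pH 7.0; Reagent: Clotrimazole, 50 µg/mL; Times: biofilm formation 24 h, compound exposure 48 h, 37 °C; Detection: 2-h Alamar Blue fluorescence, 535/590 nm excitation/emission; Evaluation: percent inhibition of biofilm viability.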
An asterisk follows results filed as active; . = not tested or not shown; ! = a repeat was not active.

SMILES	TNAP inh noacc	TNAP inh hi DEA	TNAP act hi DEA	Biofilm kill mix
O=C(O)c1sc2cc(C(F)(F)F)cnc2c1-c1cccs1	-5.9	-1.2	1	11.5
O=C1Nc2ccccc2/C1=N/N=C/c1cccc(O)c1	.	.	.	3.6
O=S(=O)(Nc1ccc(C(F)(F)F)cn1)c1ccccc1	.	.	.	20.5
CCOC(=O)c1[nH]c2cc3c(cc2c1NC(=O)CN1CCN(CCO)CC1)OCO3	.	.	.	9.2
Cc1noc(NS(=O)(=O)c2ccc(NC(=O)CSc3n[nH]c(-c4ccccc4)n3)cc2)c1C	60.1*	8.1	0.9	.
O=c1cc(-c2cccc3ccccc23)[nH][nH]1	68.6*	48.4	0.5	.
Cc1ccccc1OCc1n(CC(=O)OC2CC(C)CCC2C(C)C)c2ccccc2[n+]1C (configuration not stated)	-0.5	-0.1	1	34.3*!
COC(=O)C(O)(NC(=O)c1ccncc1)C(F)(F)F (configuration not stated)	.	.	.	14.7
COc1ccc(C[C@H]2COC(=O)[C@@H]2Cc2ccc(OC3OC(CO)C(O)C(O)C3O)c(OC)c2)cc1OC (some centres not stated)	-4.3	-3.5	1	8.3
CC(=O)n1nc(-c2cccnc2)nc1NCc1cccs1	57.4*	-5.8	1.1	9.1
COc1ccc(CNC(=O)C2CCC(CNc3c(N4CCC(C)CC4)c(=O)c3=O)CC2)cc1 (configuration not stated)	.	.	.	23.4
COc1ccc(C2=NN(CC(=O)Nc3cc(C)ccc3C)C(=O)CC2)cc1	.	.	.	25.0
O=C1N=c2ccccc2=C1c1sc(Nc2ccc(O)cc2)nc1O	81.6*	44.4	0.6	1.9
Cc1nn(-c2ccccc2)c(C)c1/C=N/NC(=O)c1cc(-c2ccccc2)n[nH]1	97.7*	21.5	0.8	.
Cc1ccc(NC(=O)c2ccc(Nc3c([N+](=O)[O-])cc([N+](=O)[O-])cc3[N+](=O)[O-])cc2)cc1	-6.2	53.7*	0.5	23.6
CCN(CC)C(=O)CSC1=C(C#N)C(c2cccs2)C=C(C)N1 (configuration not stated)	3.3	-3.6	1	.
O=P(O)(O)c1ccccc1OCCOCCOc1ccccc1P(=O)(O)O	72.2*	3.3	1	.
COc1ccc(/C=C(\C#N)C(=O)N2CCOCC2)cc1Br	-5.0	-2.3	1	.
O=C(CSc1n[nH]c(-c2ccccc2)n1)Nc1ccc(Br)cn1	57.4*	1.6	1	16.4
COc1cc(/C=C/c2sc3ccccc3[n+]2CCCS(=O)(=O)[O-])ccc1O	55.3*	56.9*	0.4	6.2
COc1cccc(CN2CCNC(=O)C2CC(=O)NCc2cc(C(C)C)no2)c1 (configuration not stated)	-11.6	-6.0	1.1	-13.7
COc1cccc(/C=N/n2c(-c3ccco3)nc3ccccc3c2=O)c1OC	0.2	3.0	1	17.8
CC(=O)C1=C(c2cccc([N+](=O)[O-])c2)N(C(C)=O)n2c(C)nnc2S1	62.9*	0.9	1	9.5
COc1cc(C2OCC3C(c4ccc(OC5OC(CO)C(O)C(O)C5O)c(OC)c4)OCC23)ccc1O (configuration not stated)	63.5*	1.2	1	13.8
Cc1ccc2c(c1)sc(C)[n+]2CCCS(=O)(=O)[O-]	-10.0	-4.4	1	15.9
SMILES	TNAP inh noacc	TNAP inh hi DEA	TNAP act hi DEA	Biofilm kill mix
NC(=O)c1c(NC(=O)CSc2nnc(-c3ccccc3)n2CC2CCCO2)sc2c1CCC2 (configuration not stated)	-10.3	-1.7	1	.
N#Cc1c(NC(=O)CSc2nnc(-c3ccncc3)n2CC2CCCO2)sc2c1CCCC2 (configuration not stated)	28.9	51.1*	0.5	.
Cc1ccc(C)c(N2CCN(C(=O)Cc3c(C(=O)O)[nH]c4ccc(Cl)cc34)CC2)c1	.	.	.	26.5
O=P(O)(O)c1ccccc1OCCCCCOc1ccccc1P(=O)(O)O	88.9*	11.9	0.9	.
CCCCc1n[nH]c2c1C(=O)CC(C)(C)C2	86.6*	-3.1	1	.
C=CCN1C(=O)CSc2ccc(C(=O)N3CCC(C)CC3)cc21	-5.8	-5.5	1.1	.
Oc1cc2c(cc1O)[C@@H](c1ccccc1)CNCC2	66.1*	12.9	0.9	7.9
Cc1ccccc1OCC(O)Cn1c(=N)n(Cc2ccccc2)c2ccccc21 (configuration not stated)	.	.	.	30.4*
CC(C)=Cc1oc2ccc([N+](=O)[O-])cc2c1N1CC(C)OC(C)C1 (configuration not stated)	-1.9	4.3	1	15.4
CCOC(=O)C(=NCCCN1CCOCC1)NNc1cccc(C(F)(F)F)c1	-9.5	2.0	1	15.7
Cc1ncc(CO)c(/C=N/NC(=O)c2cc(Br)ccc2O)c1O	58.3*	4.3	1	14.7
COc1cc(-c2cc(=O)c3c(O)c(OC)c(OC)c(O)c3o2)ccc1O	64.3*	5.4	0.9	18.6
O=C(CSCC(=O)N1CCCCC1)OCC(=O)c1c[nH]c2ccccc12	-4.5	2.2	1	.
CCCc1n[nH]c2c1C(=O)C(C(=O)OC)C(C)(C)C2 (configuration not stated)	61.3*	3.3	1	.
Cc1cc(NC(=O)COC(=O)c2cccc(O)c2)no1	51.6*	-1.0	1	1.9
Cc1c(C2Nc3ccccc3C(=O)N2O)cnn1C (configuration not stated)	-0.5	1.0	1	8.7
Cc1noc(NS(=O)(=O)c2ccc(NC(=O)CSc3nc4ccccc4[nH]3)cc2)c1C	-9.0	-1.3	1	.
CC(C)Cc1nnc(NC(=O)CCC(=O)Nc2ccc(F)cc2)s1	51.1*	-1.1	1	.
CCn1c(SCC(=O)Nc2sc3c(c2C#N)CCCC3)nnc1-c1ccncc1	58.0*	77.1*	0.2	20.0
Nc1nnc(SCC(=O)NN2C(=O)NC3(CCCCC3)C2=O)s1	5.9	-0.1	1	11.8
CNC[C@H](O)c1ccc(O)c(O)c1	77.6*	9.0	0.9	17.1
N#C/C(=C\c1ccncc1)c1nc2ccccc2c(=O)[nH]1	54.5*	2.8	1	-3.5
O=C(N/N=C\c1cccc([N+](=O)[O-])c1O)C1COc2ccccc2O1 (configuration not stated)	53.2*	9.7	0.9	0.9
CC1Cc2ccccc2N1C(=O)CSc1nnc(-c2ccccc2)c(-c2ccccc2)n1 (configuration not stated)	-6.2	-5.2	1.1	.
COc1ccc(CCNC(=S)Nc2cccc(C)c2C)cc1	-15.3	-5.7	1.1	.
SMILES	TNAP inh noacc	TNAP inh hi DEA	TNAP act hi DEA	Biofilm kill mix
CCc1[nH]nc2c1C(C1C=CCCC1)C(C#N)=C(N)O2 (configuration not stated)	70.0*	-4.9	1	3.8
CC(=O)c1c(C(C)=O)c(C)n(-c2cccc([N+](=O)[O-])c2)c1C	-5.9	0.5	1	14.4
Cc1ccc(NC(=S)N2CCCCC2)cc1C	.	.	.	17.4
COc1ccccc1NS(=O)(=O)c1cc(C(=O)NCCC(C)C)ccc1F	12.3	-0.5	1	13.4
Cc1ccc(C(=O)Nc2cc([N+](=O)[O-])ccc2C)cc1	-16.6	-5.3	1.1	21.5
COC(=O)[C@@H]1CCCN1Cc1nc(Cc2ccccc2F)no1	-8.9	0.4	1	6.2
COc1ccc(-c2nc(SC)n(C(=O)c3ccco3)n2)cc1	51.7*	-6.6	1.1	.
C(=N\Nc1nc2ccccc2[nH]1)/C1CCCCC1	-118.5	1.4	1	16.2
CN1C(=CC=C2C=C(I)C(=O)C(I)=C2)C(C)(C)c2ccccc21	.	.	.	17.2

Screens as filed in PubChem.
